Data taken from ChEMBL document CHEMBL5532673, “Design and Discovery of Novel NLRP3 Inhibitors and PET Imaging Radiotracers Based on a 1,2,3-Triazole-Bearing Scaffold” (J Med Chem, 2024).
Calls of active or inactive are those of the source. No cut-off for these calls is given here.

What was measured:
[1] = molecular target: NACHT, LRR and PYD domains-containing protein 3 (Mus musculus, UniProt Q8R4B8); experiment: Inhibition of NLRP3 inflammasome activation in LPS treated mouse J774.A1 cells assessed as inhibition of ATP-stimulated IL-1beta secretion pre-incubated for 30 mins followed by ATP addition measured after 30 mins by ELISA; assay type: cell-based
Outline: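 Murine J774A.1 macrophages seeded at 1×10^5 cells/well overnight, then primed with E. coli O111:B4 LPS (final 1 µg/mL) for 4.5 h. Compounds added for 30 min, then ATP (5 mM) for 30 min to activate NLRP3. IL-1β released into the supernatant quantified by mouse IL-1β ELISA.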

[2] = Drug uptake in monkey cerebellum at iv administration by PET/MR imaging analysis; assay type: ADME, organism-based, Macaca mulatta; settings: rhesus monkey, in vivo
Outline: (§1)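 Single rhesus macaque (n=1). Radiotracer 5.20 mCi given i.v. through an antecubital catheter. Dynamic PET/MR acquired on a 3T scanner with a BrainPET insert, 3D-OSEM reconstruction, registration to the INIA19/NeuroMaps atlas. Regional activity expressed as SUV, with an arterial line for plasma metabolite analysis.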

[3] = Drug uptake in monkey brain assessed as standardized uptake value at iv administration by PET/MR imaging analysis; assay type: ADME, organism-based, Macaca mulatta; settings: rhesus monkey, in vivo; outline: as §1
[4] = Drug uptake in monkey hippocampus at iv administration by PET/MR imaging analysis; assay type: ADME, organism-based, Macaca mulatta; settings: rhesus monkey, in vivo; outline: as §1
[5] = Drug uptake in monkey insula at iv administration by PET/MR imaging analysis; assay type: ADME, organism-based, Macaca mulatta; settings: rhesus monkey, in vivo; outline: as §1
[6] = Drug uptake in monkey thalamus at iv administration by PET/MR imaging analysis; assay type: ADME, organism-based, Macaca mulatta; settings: rhesus monkey, in vivo; outline: as §1
[7] = Drug uptake in monkey putamen at iv administration by PET/MR imaging analysis; assay type: ADME, organism-based, Macaca mulatta; settings: rhesus monkey, in vivo; outline: as §1
[8] = molecular target: NACHT, LRR and PYD domains-containing protein 3 (Mus musculus) (UniProt Q8R4B8); experiment: Inhibition of NLRP3 inflammasome activation in LPS treated mouse J774.A1 cells assessed as inhibition of nigericin-stimulated IL-1beta secretion at 0.1 to 1 uM pre-incubated for 30 mins followed by nigericin addition measured after 30 mins by ELISA; assay type: cell-based; settings: dose 0.1-1 µM, time 60.0 min
[9] = molecular target: NACHT, LRR and PYD domains-containing protein 3 (Mus musculus) (UniProt Q8R4B8); experiment: Inhibition of NLRP3 inflammasome activation in LPS treated mouse J774.A1 cells assessed as inhibition of ATP-stimulated IL-1beta secretion at 0.1 to 1 uM pre-incubated for 30 mins followed by ATP addition measured after 30 mins by ELISA; assay type: cell-based; settings: dose 0.1-1 µM, time 60.0 min
Outline: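 J774A.1 cells plated at 1 × 10^5 cells/well overnight, primed with E. coli 0111:B4 LPS (final 1 μg/mL) for 4.5 h. Compound added for 30 min, then ATP (5 mM) for 30 min to activate NLRP3. IL-1β in supernatant measured by mouse IL-1β ELISA.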

[10] = molecular target: NACHT, LRR and PYD domains-containing protein 3 (Mus musculus) (UniProt Q8R4B8); experiment: Inhibition of NLRP3 inflammasome activation in LPS treated mouse J774.A1 cells assessed as inhibition of TNF-alpha secretion at 0.1 to 10 uM followed by LPS addition measured after 4.5 hrs by ELISA; assay type: cell-based; settings: dose 0.1-10 µM
[11] = molecular target: NACHT, LRR and PYD domains-containing protein 3 (Mus musculus) (UniProt Q8R4B8); experiment: Binding affinity to NLRP3 in C57BL/6 mouse brain expressing nIrp3-/- incubated for 20 mins by autoradiography; assay type: tissue-based; settings: tested as the 11C-labelled form
Outline: (§2)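 Frozen mouse brain sections preincubated in 50 mM Tris-HCl pH 7.4 for 30 min at ambient temperature, then incubated 20 min at ambient temperature with [11C]8 (5 mCi/L, ~1 nM). For blocking, unlabeled ligand (10 μM) added to the incubation solution beforehand (n = 4). Sections washed in Tris-HCl (3 × 5 min), dried, exposed to imaging plates 120 min; ROI signal given as DLU/mm2.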

[12] = molecular target: NLR family CARD domain-containing protein 4 (Mus musculus) (UniProt Q3UP24); experiment: Inhibition of NLRC4 inflammasome activation in LPS treated mouse J774.A1 cells assessed as inhibition of IL-1beta secretion at 10 uM pre-incubated for 1 hr followed by flagellin stimulation for 6 hrs by ELISA; assay type: cell-based; settings: time 7.0 hrs
Outline: (§3)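 J774A.1 cells at 1×10^5/well, plated overnight. Co-treated with LPS (1 µg/mL) and compound for 1 h. AIM2 triggered by poly(dA:dT) (4 µg/mL) transfected with Lipofectamine 2000 for 4 h. NLRC4 triggered by flagellin (1 µg/mL) delivered with a transfection kit for 6 h. Supernatant IL-1β read by mouse ELISA.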

[13] = molecular target: NACHT, LRR and PYD domains-containing protein 3 (Mus musculus) (UniProt Q8R4B8); experiment: Binding affinity to NLRP3 in wild type C57BL/6 mouse brain incubated for 20 mins in presence of compound 8 by autoradiography; assay type: tissue-based; settings: tested as the 11C-labelled form; outline: as §2
[14] = molecular target: NACHT, LRR and PYD domains-containing protein 3 (Mus musculus) (UniProt Q8R4B8); experiment: Binding affinity to NLRP3 in wild type C57BL/6 mouse brain incubated for 20 mins in presence of compound MCC950 by autoradiography; assay type: tissue-based; settings: tested as the 11C-labelled form; outline: as §2
[15] = molecular target: T1, Interferon-inducible protein AIM2 (Mus musculus) (UniProt Q91VJ1); experiment: Inhibition of AIM2 inflammasome activation in LPS treated mouse J774.A1 cells assessed as inhibition of IL-1beta secretion at 10 uM pre-incubated for 1 hr followed by Poly (dA:dT) stimulation for 4 hrs by ELISA; assay type: cell-based; settings: time 5.0 hrs; outline: as §3
T1 sequence (whole entry): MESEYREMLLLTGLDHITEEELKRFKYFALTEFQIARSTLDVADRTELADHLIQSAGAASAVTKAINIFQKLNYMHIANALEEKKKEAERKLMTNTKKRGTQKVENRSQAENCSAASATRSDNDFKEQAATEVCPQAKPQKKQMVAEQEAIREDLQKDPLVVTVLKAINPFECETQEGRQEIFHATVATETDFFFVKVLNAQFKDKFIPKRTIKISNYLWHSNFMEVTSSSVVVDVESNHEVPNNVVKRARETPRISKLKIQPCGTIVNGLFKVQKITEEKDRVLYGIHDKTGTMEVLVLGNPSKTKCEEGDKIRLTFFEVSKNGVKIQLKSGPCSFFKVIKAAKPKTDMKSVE

[16] = molecular target: NACHT, LRR and PYD domains-containing protein 3 (Mus musculus) (UniProt Q8R4B8); experiment: Binding affinity to NLRP3 in wild type C57BL/6 mouse brain incubated for 20 mins by autoradiography; assay type: tissue-based; settings: tested as the 11C-labelled form; outline: as §2
[17] = molecular target: NLR family CARD domain-containing protein 4 (Mus musculus) (UniProt Q3UP24); experiment: Inhibition of NLRC4 inflammasome activation in LPS treated mouse J774.A1 cells assessed as inhibition of IL-1beta secretion at 3 uM pre-incubated for 1 hr followed by flagellin stimulation for 6 hrs by ELISA; assay type: cell-based; settings: time 7.0 hrs; outline: as §3
[18] = molecular target: T1, Interferon-inducible protein AIM2 (Mus musculus); experiment: Inhibition of AIM2 inflammasome activation in LPS treated mouse J774.A1 cells assessed as inhibition of IL-1beta secretion at 3 uM pre-incubated for 1 hr followed by Poly (dA:dT) stimulation for 4 hrs by ELISA; assay type: cell-based; settings: time 5.0 hrs; outline: as §3
[19] = molecular target: NACHT, LRR and PYD domains-containing protein 3 (Mus musculus) (UniProt Q8R4B8); experiment: Inhibition of NLRP3 inflammasome activation in LPS treated mouse J774.A1 cells assessed as inhibition of TNF-alpha secretion at <=3 uM followed by LPS addition measured after 4.5 hrs by ELISA; assay type: cell-based

Chain of NACHT, LRR and PYD domains-containing protein 3 (Q8R4B8 whole entry, the tested form may be a part): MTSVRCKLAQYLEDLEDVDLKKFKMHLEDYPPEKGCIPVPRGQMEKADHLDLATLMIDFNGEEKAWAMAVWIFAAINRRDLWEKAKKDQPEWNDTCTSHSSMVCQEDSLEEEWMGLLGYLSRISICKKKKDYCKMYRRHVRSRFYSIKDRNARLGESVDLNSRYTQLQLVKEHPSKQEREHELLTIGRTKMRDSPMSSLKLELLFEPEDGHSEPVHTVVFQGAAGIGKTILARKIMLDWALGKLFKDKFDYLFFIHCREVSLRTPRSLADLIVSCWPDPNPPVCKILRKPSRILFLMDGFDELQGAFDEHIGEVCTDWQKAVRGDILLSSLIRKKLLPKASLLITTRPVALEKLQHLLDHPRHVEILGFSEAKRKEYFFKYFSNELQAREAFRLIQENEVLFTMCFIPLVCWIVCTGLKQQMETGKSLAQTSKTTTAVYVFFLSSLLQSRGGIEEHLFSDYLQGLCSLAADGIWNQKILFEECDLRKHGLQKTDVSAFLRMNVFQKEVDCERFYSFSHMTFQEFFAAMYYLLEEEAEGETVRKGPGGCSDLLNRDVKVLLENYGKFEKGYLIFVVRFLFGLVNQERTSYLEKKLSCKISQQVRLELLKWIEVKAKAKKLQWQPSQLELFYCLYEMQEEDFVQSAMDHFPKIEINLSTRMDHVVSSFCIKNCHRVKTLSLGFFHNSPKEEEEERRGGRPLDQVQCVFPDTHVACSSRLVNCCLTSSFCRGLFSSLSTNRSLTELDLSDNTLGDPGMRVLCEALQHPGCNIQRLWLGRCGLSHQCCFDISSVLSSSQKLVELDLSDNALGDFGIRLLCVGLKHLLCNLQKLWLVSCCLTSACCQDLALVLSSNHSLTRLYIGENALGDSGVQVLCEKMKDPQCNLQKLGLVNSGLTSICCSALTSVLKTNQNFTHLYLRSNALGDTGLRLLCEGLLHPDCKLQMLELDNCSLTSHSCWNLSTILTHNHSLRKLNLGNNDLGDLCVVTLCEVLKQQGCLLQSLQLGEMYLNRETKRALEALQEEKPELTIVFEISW
Chain of NACHT, LRR and PYD domains-containing protein 3 (Mus musculus) (Q8R4B8 whole entry, the tested form may be a part): as above
Chain of NLR family CARD domain-containing protein 4 (Mus musculus) (Q3UP24 whole entry, the tested form may be a part): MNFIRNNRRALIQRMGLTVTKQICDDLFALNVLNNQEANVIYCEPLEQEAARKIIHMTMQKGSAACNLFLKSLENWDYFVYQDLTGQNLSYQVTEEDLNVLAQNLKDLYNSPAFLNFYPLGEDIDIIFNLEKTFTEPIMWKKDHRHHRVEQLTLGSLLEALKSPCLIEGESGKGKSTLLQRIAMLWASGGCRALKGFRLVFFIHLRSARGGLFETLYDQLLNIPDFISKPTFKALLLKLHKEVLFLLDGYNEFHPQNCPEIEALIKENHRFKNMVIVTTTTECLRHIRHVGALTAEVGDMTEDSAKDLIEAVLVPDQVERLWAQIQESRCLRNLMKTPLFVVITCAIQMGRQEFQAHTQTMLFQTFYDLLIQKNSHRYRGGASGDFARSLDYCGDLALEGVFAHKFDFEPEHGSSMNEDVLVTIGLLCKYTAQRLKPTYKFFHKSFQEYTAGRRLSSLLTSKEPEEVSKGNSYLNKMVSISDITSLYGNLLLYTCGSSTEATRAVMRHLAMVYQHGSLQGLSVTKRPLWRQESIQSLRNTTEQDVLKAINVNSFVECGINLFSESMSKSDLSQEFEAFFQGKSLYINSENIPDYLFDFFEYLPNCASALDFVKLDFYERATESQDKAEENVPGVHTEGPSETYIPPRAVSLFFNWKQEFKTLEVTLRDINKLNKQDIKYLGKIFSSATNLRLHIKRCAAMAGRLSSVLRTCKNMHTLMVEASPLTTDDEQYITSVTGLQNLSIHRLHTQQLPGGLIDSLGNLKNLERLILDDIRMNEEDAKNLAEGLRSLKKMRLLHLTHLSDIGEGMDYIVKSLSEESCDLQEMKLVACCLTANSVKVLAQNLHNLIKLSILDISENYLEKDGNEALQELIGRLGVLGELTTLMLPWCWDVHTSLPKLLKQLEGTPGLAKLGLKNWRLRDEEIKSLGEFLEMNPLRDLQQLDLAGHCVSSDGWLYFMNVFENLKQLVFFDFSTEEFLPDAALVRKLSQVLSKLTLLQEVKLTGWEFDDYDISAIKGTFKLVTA

Compound | IC50 ([1]; read-out: IC50) | further results
COC(=O)c1ccc(-c2cn(Cc3ccccc3)nn2)cc1 |  | IC50 ([1]; j774.a1): Not Active
COC(=O)c1ccc(-c2cn(Cc3cc(Br)ccc3OC)nn2)cc1 | 1070 nM | 
CCCOc1ccc(Cl)cc1Cn1cc(-c2ccc(S(N)(=O)=O)cc2)nn1 | 1510 nM | 
CNC(=O)c1ccc(-c2cn(Cc3cc(Cl)ccc3OC)nn2)cc1 | 4210 nM | 
COC(=O)c1ccc(-c2cn(Cc3cc(Cl)cc(OC)c3)nn2)cc1 | 510 nM | 
COC(=O)c1ccc(-c2cn(Cc3cccc(Cl)c3)nn2)cc1 | 2160 nM | 
COC(=O)c1ccc(-c2cn(Cc3cc(F)cc(F)c3OC)nn2)cc1 |  | IC50 ([1]; j774.a1): Not Active
COC(=O)c1ccc(-c2cn(Cc3cc(F)c(F)cc3OC)nn2)cc1 | 2470 nM | 
COC(=O)c1ccc(-c2cn(Cc3cc(Cl)ccc3OC)nn2)nc1 | 2310 nM | 
COC(=O)c1cccc(-c2cn(Cc3cc(Cl)ccc3OC)nn2)c1 | 1610 nM | 
COC(=O)c1ccc(-c2cn(Cc3cc(F)ccc3OC)nn2)cc1 | 1500 nM | 
COC(=O)c1ccc(-c2cn(Cc3cc(Cl)ccc3C(F)(F)F)nn2)cc1 |  | IC50 ([1]; j774.a1): Not Active
COC(=O)c1ccc(-c2cn(Cc3cc(Cl)ccc3O[11CH3])nn2)cc1 |  | Drug uptake [2]: Active; SUV [3]: > 3; Drug uptake [4]: Active; Drug uptake [5]: Active; Drug uptake [6]: Active; Drug uptake [7]: Active
COc1ccc(-c2cn(Cc3cc(Cl)ccc3OC)nn2)cc1 | 1310 nM | 
CCCOc1ccc(Cl)cc1Cn1cc(-c2ccc(F)cc2)nn1 | 4280 nM | 
COC(=O)c1ccc(-c2cn(Cc3cc(Cl)ccc3OC)nn2)cc1 |  | inhibition [8]: Active; inhibition [9]: Active; inhibition [10]: inactive; Activity [11]: Active; inhibition [12]: inactive; Activity [13]: Active; Activity [14]: Active; inhibition [15]: inactive; Activity [16]: Active
COC(=O)c1ccc(-c2cn(Cc3c(OC)ccc(F)c3F)nn2)cc1 | 2860 nM | 
CCCOc1ccc(Cl)cc1Cn1cc(-c2ccc(C(=O)O)cc2)nn1 | 12000 nM | 
COC(=O)c1ccc(-c2cn(Cc3cc(Cl)ccc3OC)nn2)c(F)c1 | 1620 nM | 
COc1ccc(Cl)cc1Cn1cc(-c2ccc(C(=O)N3CCC3)cc2)nn1 | 1430 nM | 
COC(=O)c1ccc(-c2cn(Cc3ccccc3OC(F)F)nn2)cc1 | 8060 nM | 
CCCOc1ccc(Cl)cc1Cn1cc(-c2ccccc2)nn1 |  | inhibition [17]: Active; inhibition [18]: Active; inhibition [12]: Active; inhibition [19]: inactive; inhibition [15]: Active
COc1ccc(Cl)cc1Cn1cc(-c2ccc(C(=O)O)cc2)nn1 | 14000 nM | 
COC(=O)c1ccc(-c2cn(Cc3ccccc3OC)nn2)cc1 | 3720 nM | 
CCCOc1ccc(Cl)cc1Cn1cc(-c2ccc(C)cc2)nn1 | 8360 nM | 
COC(=O)c1ccc(-c2cn(Cc3cc(C(F)(F)F)ccc3OC)nn2)cc1 | 810 nM | 
COC(=O)c1ccc(-c2cn(Cc3cc(Cl)ccc3OC)nn2)c(C)c1 | 2030 nM | 
CCCOc1ccc(Cl)cc1Cn1cc(-c2ccc(C(=O)OC)cc2)nn1 | 1210 nM | 
COC(=O)c1ccc(-c2cn(Cc3cc(Cl)ccc3O)nn2)cc1 | 3130 nM | 
CCCOc1ccc(Cl)cc1Cn1cc(-c2ccc(C(F)(F)F)cc2)nn1 | 12800 nM | 
